Active and inactive are the calls of the source. The calls are words filed in the database; no cut-off is given here.
Tests used:
[1] = target: T1, Monoglyceride lipase (Homo sapiens) (UniProt Q99685); assay: Reversible inhibition of human recombinant MAGL using 4-nitrophenylacetate as substrate at 320 nM incubated for 15 mins by microplate reader analysis
T1 sequence (whole entry): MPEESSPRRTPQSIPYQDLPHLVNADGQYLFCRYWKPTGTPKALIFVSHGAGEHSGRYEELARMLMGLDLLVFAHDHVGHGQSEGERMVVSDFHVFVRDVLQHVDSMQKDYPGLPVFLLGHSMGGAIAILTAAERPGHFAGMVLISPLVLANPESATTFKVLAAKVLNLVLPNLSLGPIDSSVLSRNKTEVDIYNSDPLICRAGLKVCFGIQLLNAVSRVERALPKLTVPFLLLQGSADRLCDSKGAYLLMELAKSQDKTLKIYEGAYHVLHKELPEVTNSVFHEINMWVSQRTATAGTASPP
Method in brief: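 Human recombinant MAGL (880 ng in Tris buffer, pH 7.2) incubated 60 min at room temperature with compound at 320 nM in the mixture, then diluted 40-fold in buffer. After 15 min, reaction started with 4-NPA 500 μM (stock added). Activity read at 405 nm after 30 min. Undiluted comparison run at 320 nM and 8 nM.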

[2] = target: Cannabinoid receptor 2 (Homo sapiens) (UniProt P34972); assay: Displacement of [3H]CP55940 from human CB2 receptor at 10 uM incubated for 90 mins
Sequence of Cannabinoid receptor 2 (Homo sapiens) (P34972 whole entry): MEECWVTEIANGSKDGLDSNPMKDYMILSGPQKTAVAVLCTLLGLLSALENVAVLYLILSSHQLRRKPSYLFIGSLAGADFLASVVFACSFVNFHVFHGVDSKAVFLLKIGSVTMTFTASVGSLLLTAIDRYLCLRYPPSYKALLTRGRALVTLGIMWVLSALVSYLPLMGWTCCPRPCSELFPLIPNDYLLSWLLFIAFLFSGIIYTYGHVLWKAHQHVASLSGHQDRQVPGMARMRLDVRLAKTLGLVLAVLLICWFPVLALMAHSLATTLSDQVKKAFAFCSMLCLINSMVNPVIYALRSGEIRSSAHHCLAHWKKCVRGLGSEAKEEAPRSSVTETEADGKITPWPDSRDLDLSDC
Method in brief: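 Membranes expressing hCB1 or hCB2 in 50 mM Tris-HCl buffer, pH 7.4, with 2.5 mM EDTA, 5 mM MgCl2 and 0.5% fatty acid-free BSA. Incubated with compound (10 μM screening) or vehicle plus 0.5 nM [3H]CP55,940 for 90 min at 30 °C. Non-specific binding defined with 10 μM […]. GF/B filtration, ice-cold buffer washes, radioactivity counted. Two independent experiments in triplicate.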

[3] = target: T2, Lysophosphatidylserine lipase ABHD12 (Homo sapiens) (UniProt Q8N2K0); assay: Inhibition of human ABHD12 transfected in HEK293 cells at 10 uM preincubated with compound for 30 mins followed by 2-OG addition and measured after 5 mins by liquid scintillation spectroscopy; format: cell-based; conditions: time 35.0 min
T2 sequence (whole entry): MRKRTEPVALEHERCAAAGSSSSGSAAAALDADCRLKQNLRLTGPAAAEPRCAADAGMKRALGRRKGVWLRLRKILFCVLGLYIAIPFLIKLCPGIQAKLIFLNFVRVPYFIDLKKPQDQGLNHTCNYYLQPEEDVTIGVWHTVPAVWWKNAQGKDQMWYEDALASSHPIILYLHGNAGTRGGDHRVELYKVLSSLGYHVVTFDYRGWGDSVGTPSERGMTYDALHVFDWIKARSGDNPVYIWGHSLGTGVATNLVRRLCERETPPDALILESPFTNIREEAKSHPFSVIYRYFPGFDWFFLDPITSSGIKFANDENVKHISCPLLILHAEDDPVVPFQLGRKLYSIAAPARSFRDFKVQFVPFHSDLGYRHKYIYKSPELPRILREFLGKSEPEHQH
Method in brief: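 Homogenates (40 μg) of HEK293 cells stably transfected with hABHD6 or hABHD12. Compound 10 μM preincubated 30 min at 37 °C, 500 rpm, in Tris/EDTA buffer with 0.1% fatty acid-free BSA, pH 7.6. Controls: WWL70 10 μM or THL 20 μM; DMSO vehicle. 2-OG 10 μM added for 5 min at 37 °C. Stopped with ice-cold CHCl3:MeOH; aqueous phase counted. No-enzyme blanks used; non-transfected HEK293 hydrolysis subtracted.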

Monoglyceride lipase = target: T3, Monoglyceride lipase (Homo sapiens, UniProt Q99685); assay: Inhibition of human recombinant MAGL using 4-nitrophenylacetate as substrate incubated for 30 mins by microplate reader analysis
T3 sequence (Q99685 whole entry): T1 sequence (whole entry)

[4] = target: T4, Monoglyceride lipase (Mus musculus) (UniProt O35678); assay: Reversible inhibition of mouse brain MAGL at 10 uM incubated with compound for 25 mins by TAMRA-FP probe based SDS-PAGE analysis; format: tissue-based
T4 sequence (whole entry): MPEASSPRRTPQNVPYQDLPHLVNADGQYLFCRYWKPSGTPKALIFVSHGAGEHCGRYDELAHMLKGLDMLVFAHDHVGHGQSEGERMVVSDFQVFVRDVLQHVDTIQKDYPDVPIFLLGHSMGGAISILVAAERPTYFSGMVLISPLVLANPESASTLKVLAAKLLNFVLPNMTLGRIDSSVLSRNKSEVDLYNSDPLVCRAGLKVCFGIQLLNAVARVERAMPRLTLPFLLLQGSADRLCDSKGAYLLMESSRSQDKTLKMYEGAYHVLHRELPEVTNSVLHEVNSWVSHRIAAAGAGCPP
Method in brief: (§1)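 Mouse brain membranes (2 mg/mL final, in PBS) preincubated 25 min at 25 °C with test compound (10 μM final) or DMSO vehicle. Controls: JZL-184, URB597 4 μM, WWL70 10 μM, THL, MAFP 5 μM. TAMRA-FP 125 nM final added for 5 min at 25 °C. Reaction stopped with Laemmli buffer, 3 min at 25 °C then 10 min at 90 °C. Separation by 10% SDS-PAGE, fluorescence scanning, three independent experiments.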

[5] = target: T1, Monoglyceride lipase (Homo sapiens); assay: Reversible inhibition of human recombinant MAGL using 4-nitrophenylacetate as substrate preincubated with compound for 60 mins followed by substrate addition and measured after 30 mins by microplate reader analysis; conditions: time 90.0 min
Method in brief: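 Human recombinant MAGL (11 ng/well) in Tris pH 7.2 buffer with EDTA and BSA, preincubated with compound for 0, 30 or 60 min at room temperature. Reaction then started with 4-NPA 500 μM (solution added). Absorbance at 405 nm after 30 min. IC50 from triplicates of two independent experiments.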

[6] = target: T5, Monoacylglycerol lipase ABHD6 (Mus musculus) (UniProt Q8R2Y0); assay: Inhibition of mouse brain ABHD6 at 10 uM incubated with compound for 25 mins by TAMRA-FP probe based SDS-PAGE analysis; format: tissue-based; method in brief: as §1
T5 sequence (whole entry): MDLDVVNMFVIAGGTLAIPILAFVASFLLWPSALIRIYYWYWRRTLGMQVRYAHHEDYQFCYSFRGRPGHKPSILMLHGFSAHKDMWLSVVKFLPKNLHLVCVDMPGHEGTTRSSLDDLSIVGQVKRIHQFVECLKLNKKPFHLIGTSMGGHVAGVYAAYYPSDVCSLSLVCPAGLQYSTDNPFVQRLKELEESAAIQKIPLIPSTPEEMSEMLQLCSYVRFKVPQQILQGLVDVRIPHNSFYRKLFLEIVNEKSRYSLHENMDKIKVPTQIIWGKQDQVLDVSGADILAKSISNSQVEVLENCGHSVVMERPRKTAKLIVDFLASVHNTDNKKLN

Structure (SMILES) | inhibition [1] | Activity [2] | inhibition [3] | IC50 (Monoglyceride lipase) [nM] | inhibition [4] | inhibition [5] | inhibition [6]
O=C(c1cc(O)ccc1F)N1CCC(Cc2cccc(Sc3cc(C(F)(F)F)ccn3)c2)CC1 | Active | inactive | inactive | 1.3 | Active | Active | inactive
O=C(c1cc(O)ccc1F)N1CCN(Cc2cccc(Sc3cc(C(F)(F)F)ccn3)c2)CC1 | Active | inactive | inactive | 5.2 | Active | Active | inactive
O=C(c1cccc(O)c1)N1CCC(Cc2cccc(Sc3cc(C(F)(F)F)ccn3)c2)CC1 | Active | inactive | inactive | 2.5 | Active | Active | inactive
O=C(c1cccc(O)c1)N1CCC(Cc2ccc(F)c(Sc3cc(C(F)(F)F)ccn3)c2)CC1 | Active | inactive | inactive | 2.7 | Active | Active | inactive
